The record followed here is ChEMBL document CHEMBL3085772, “Synthesis, biological evaluation and molecular modeling study of 5-trifluoromethyl-Δ²-pyrazoline and isomeric 5/3-trifluoromethylpyrazole derivatives as anti-inflammatory agents” (2013).

Molecules are shown by their SMILES.

Assay type in all cases: functional
Parameters in all cases: scale not given: the % may be the effect or the level left

Test [1] has as its system Rattus norvegicus. The experiment in a line: Antiinflammatory activity in Wistar albino rat assessed as reduction in carrageenan-induced paw edema at 50 mg/kg, po administered 30 mins prior to carrageenan challenge measured after 1 hr by plethysmometer. In a few lines: (§1)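 Rats housed under standard light and temperature with free food and water; food withdrawn 12 h before and during testing; six rats per group, control given tween 80. Oral dosing 30 min before subplantar injection of 0.1 mL 1% w/v carrageenan in normal saline into left hind paw. Paw volume read by plethysmometer at baseline and 1, 2, 3, 4 h; %AI = (Vc−Vt)/Vc×100.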
A general note: The carrageenan paw model is a standard test of acute inflammation.

Test [2] concerns Rattus norvegicus. The experiment in a line: Antiinflammatory activity in Wistar albino rat assessed as reduction in carrageenan-induced paw edema at 50 mg/kg, po administered 30 mins prior to carrageenan challenge measured after 4 hrs by plethysmometer. In a few lines:
as §1

In test [3] the test system is Rattus norvegicus. The experiment in a line: Antiinflammatory activity in Wistar albino rat assessed as reduction in carrageenan-induced paw edema at 50 mg/kg, po administered 30 mins prior to carrageenan challenge measured after 2 hrs by plethysmometer. Summed up: as §1
For test [4], the system named is Rattus norvegicus. The experiment in a line: Antiinflammatory activity in Wistar albino rat assessed as reduction in carrageenan-induced paw edema at 50 mg/kg, po administered 30 mins prior to carrageenan challenge measured after 3 hrs by plethysmometer. Summed up:
as §1

In test [5] the test system is Rattus norvegicus. The experiment in a line: Antiinflammatory activity in Wistar albino rat assessed as reduction in carrageenan-induced paw edema at 10 mg/kg, po administered 30 mins prior to carrageenan challenge measured after 4 hrs by plethysmometer. Summed up:
as §1

The test system of test [6] is Rattus norvegicus. The experiment in a line: Antiinflammatory activity in Wistar albino rat assessed as reduction in carrageenan-induced paw edema at 10 mg/kg, po administered 30 mins prior to carrageenan challenge measured after 2 hrs by plethysmometer. In a few lines:
as §1

The subject of test [7] is Rattus norvegicus. Nature of the test: Antiinflammatory activity in Wistar albino rat assessed as reduction in carrageenan-induced paw edema at 10 mg/kg, po administered 30 mins prior to carrageenan challenge measured after 3 hrs by plethysmometer. In a few lines: as §1
Test [8] relates to Rattus norvegicus. The experiment in a line: Antiinflammatory activity in Wistar albino rat assessed as reduction in carrageenan-induced paw edema at 10 mg/kg, po administered 30 mins prior to carrageenan challenge measured after 1 hr by plethysmometer. In a few lines:
as §1

For `Cc1cc(C)nc(-n2nc(-c3cccs3)cc2C(F)(F)F)n1`, the Activity in the test with Rattus norvegicus [1] was 8.6%; with Rattus norvegicus [2], 37%; in the test on Rattus norvegicus [3] it was 18%; in the test on Rattus norvegicus [4], 47%.
Consider `Cc1cc(C)nc(-n2nc(C(F)(F)F)cc2C(F)(F)F)n1`, for which the Activity in the test on Rattus norvegicus [1] is given as 34%; with Rattus norvegicus [2], 44%; with Rattus norvegicus [3], 46%; in the test with Rattus norvegicus [4], 57%.
On to `Cc1cc(C)nc(-n2nc(-c3ccc(F)cc3)cc2C(F)(F)F)n1`, for which the Activity in the test with Rattus norvegicus [1] turned out to be 26%; with Rattus norvegicus [2], 49%; in the test on Rattus norvegicus [3], 38%; in the test with Rattus norvegicus [4] it was 55%.
The corresponding values for `Cc1ccc(-c2cc(C(F)(F)F)nn2-c2nc(C)cc(C)n2)cc1` are 48%, 53%, 55% and 69%.
For `Cc1cc(C)nc(N2N=C(C(F)(F)F)C[C@@]2(O)C(F)(F)F)n1` the same measures were 42%, 23%, 44% and 49%.
For `Cc1cc(C)nc(-n2nc(C(F)(F)F)cc2-c2ccccc2)n1` the same measures were 33%, 51%, 43% and 62%.
In the case of `Cc1ccc(C2=NN(c3nc(C)cc(C)n3)[C@](O)(C(F)(F)F)C2)cc1`, the Activity in the test with Rattus norvegicus [1] amounted to 32%; in the test on Rattus norvegicus [2], 50%; with Rattus norvegicus [3] it was 35%; with Rattus norvegicus [4], 54%.
The corresponding values for `COc1ccc(-c2cc(C(F)(F)F)nn2-c2nc(C)cc(C)n2)cc1` are 56%, 61%, 59% and 72%.
The corresponding values for `Cc1cc(C)nc(-n2nc(-c3ccccc3)cc2C(F)(F)F)n1` are 4.3%, 56%, 20% and 59%.
As for `COc1ccc2c(c1)c(CC(=O)O)c(C)n2C(=O)c1ccc(Cl)cc1` [INDOMETHACIN], the Activity in the test with Rattus norvegicus [5] was found to be 74%; with Rattus norvegicus [6] it was 75%; with Rattus norvegicus [7], 78%; with Rattus norvegicus [8], 69%.
For `Cc1cc(C)nc(-n2nc(C(F)(F)F)cc2-c2ccc(F)cc2)n1`, the Activity in the test with Rattus norvegicus [1] amounted to 29%; in the test with Rattus norvegicus [2], 58%; in the test on Rattus norvegicus [3], 59%; in the test with Rattus norvegicus [4] it was 67%.
For `Cc1cc(C)nc(N2N=C(c3ccc(Cl)cc3)C[C@@]2(O)C(F)(F)F)n1`, the Activity with Rattus norvegicus [1] was 5.7%; in the test with Rattus norvegicus [2], 45%; with Rattus norvegicus [3] it was 50%; with Rattus norvegicus [4] it was 59%.
Regarding `Cc1cc(C)nc(N2N=C(c3ccc(F)cc3)C[C@@]2(O)C(F)(F)F)n1`, the Activity was 49% with Rattus norvegicus [1], 38% with Rattus norvegicus [2], 51% in the test with Rattus norvegicus [3] and 54% in the test on Rattus norvegicus [4].
The corresponding values for `Cc1cc(C)nc(-n2nc(C(F)(F)F)cc2-c2ccc(Cl)cc2)n1` are 55%, 63%, 64% and 76%.
`Cc1cc(C)nc(-n2nc(-c3ccc(Cl)cc3)cc2C(F)(F)F)n1`: the Activity is 35% with Rattus norvegicus [1], 53% in the test with Rattus norvegicus [2], 54% in the test on Rattus norvegicus [3] and 58% in the test with Rattus norvegicus [4].
The corresponding values for `Cc1cc(C)nc(N2N=C(c3ccccc3)C[C@@]2(O)C(F)(F)F)n1` are 44%, 45%, 47% and 50%.
